The source of these data is PMC4133170 (Biochimica et biophysica acta, 2014).

The subject of one assay is hCMEC/D3 cells. Kind of assay: MTT cytotoxicity assay. The class given is cell-based, human.
Assay [1] deals with LRP1. Kind of assay: Western blot of LRP1 expression in hCMEC/D3 cells. Type of assay: cell-based, human. The settings on record: 24 h, 100 nM monomeric Aβ40 or 50 nM Aβ42 oligomers, n = 3. The method in brief: (§1)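 hCMEC/D3 cells (1 × 10⁶ per 100 mm dish) grown to 70% confluence, then given 24 h of control media, 100 nM Aβ40 monomer, 50 nM Aβ42 oligomer or both. Lysed in RIPA with protease inhibitors; 25 μg protein on 8% Bis-Tris/MOPS gel, nitrocellulose, 2% BSA block. Overnight primary: LRP1 1:1500, RAGE 1:200, GAPDH 1:3000. HRP secondary 1:5000; bands quantified; three independent blots.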

The test system of a further assay is RAGE. Kind of assay: Western blot of RAGE expression in hCMEC/D3 cells. Type of assay: cell-based, human. The settings on record: 24 h, 100 nM monomeric Aβ40 or 50 nM Aβ42 oligomers, n = 3. The method in brief: as §1
The test system of assay [2] is LRP1. The settings on record: in vivo administration of 100 μg over 26 h, FVB wild type mice; cited from earlier work.

Consider “Aβ40 monomer: synthetic Aβ40 peptide (AnaSpec), HFIP film dissolved in media and used immediately”, for which, in the assay on hCMEC/D3 cells (24 h treatment with 250 nM Aβ40 monomer, mean of n = 3 independent experiments), the “decrease in viability of hCMEC/D3 (MTT)” value is 14–17%. Further, the “MTT assay result versus control” value in the assay with hCMEC/D3 cells (24 h treatment, Aβ40 monomers at 50 and 100 nM, n = 3) was “comparable to control treated cells”. Moreover, the “reduction of LRP1 expression” value in the assay with LRP1 [1] is on record as “not observed”. In addition, the “alteration in RAGE protein expression” value in the assay on RAGE is “did not show any significant alterations”.
For the substance “Aβ42 monomers: human sequence Aβ42 monomers administered in vivo in a cited study”, the “LRP1 expression in brain tissue” value with LRP1 [2] was “significant reduction in LRP1 expression”.
